Screening data: PubChem BioAssay, Broad Institute
XiGFP reactiv – activators of X-chromosome reactivation in mouse fibroblasts. XiGFP mouse fibroblasts, % GFP-positive cells imaging, 3 d; cells co-treated with 5-aza-dC sensitizer; scaled so ellipticine positive control = 100%. activation, % at 7.58 µM. 0.055% of 360,000 active. AID 743238;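 active = mean normalized replicate activation at least 10% and every replicate at or above 10%; inconclusive = only one of the two criteria met; inactive = mean below 10% and not all replicates reach 10%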;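 note: 0% = median of on-plate neutral control wells and 100% = ellipticine 6 µM median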
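Material: SV40-immortalized XiGFP fibroblast cells, line 68-5-11 | Buffer or medium: DMEM containing 5-aza-dC | Dosing: One concentration, pinned | Times: 3 d treatment, 15 min room-temperature fixation | Controls: Ellipticine 6 µM positive control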
esBAF inh – inhibitors of esBAF chromatin remodeling in mouse ES cells; Bmi1-luciferase knock-in reporter, 24 h; 100% = twice the neutral-well signal; reporter increase, % at 12.5 µM; 2% of 350,000 active; AID 602393; in the data active = activation above about 40%; inconclusive = no clear call, values can overlap the other calls;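 note: 0% = median of the plate's neutral control wells and 100% = double that signal; a rise in the Bmi1 reporter signal indicates esBAF inhibition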
MITF TRPM1 HTS – increases MITF-driven TRPM1 promoter luciferase signal; SK-MEL-5 TRPM1-promoter luciferase, 24 h; % of positive control, neutral wells = 0; 0.75% of 300,000 active; activation, % at 12.5 µM;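 active = mean activation of at least 80% with every replicate also reaching 80%; inconclusive = mean reaches 80% but some replicate falls short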;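 note: 0% = neutral control wells and 100% = parthenolide positive control wells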
Wnt act – activates Wnt/beta-catenin signaling in a reporter cell assay. activator, plate reader. AID 743398. 1.2% of 300,000 active. activation, % at 9.35 µM; in the data active = activation above about 30%, passing the limit was not always enough; inconclusive = no clear call, values can overlap the other calls;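 note: 0% = neutral control wells and 100% = positive control wells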
NSD2 inh – NSD2 (human) methyltransferase inhibition | 0.54% of 310,000 active | NSD2 peptide methylation, AlphaScreen, 120 min | O96028 | inhibition, % at 12.5 µM; in the data active = inhibition above about 50%
Casp6 inh – blocks human caspase-6 cleavage activity; purified caspase-6, Z-VEID-R110 cleavage fluorescence; inhibition, % at 12.5 µM; 0.53% of 350,000 active; AID 686996;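 active = mean inhibition across replicates at least about 35%, with every replicate also reaching that limit, limit read from the data; inconclusive = only one of the two criteria met; inactive = neither criterion met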;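 note: 0% = median of neutral control wells and 100% = no fluorescence left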
Target sequence (P55212 24-179 limits assumed): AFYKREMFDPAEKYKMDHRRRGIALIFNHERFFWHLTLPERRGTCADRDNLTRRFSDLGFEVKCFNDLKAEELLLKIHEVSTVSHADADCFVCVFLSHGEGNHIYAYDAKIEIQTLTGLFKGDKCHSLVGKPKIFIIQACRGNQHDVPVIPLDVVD
Target sequence (P55212 194-293 limits assumed): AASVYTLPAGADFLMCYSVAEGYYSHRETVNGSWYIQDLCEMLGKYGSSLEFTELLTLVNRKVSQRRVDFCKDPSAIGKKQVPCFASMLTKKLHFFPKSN
Ring1 derepress – confirmation of esBAF inhibitors: Ring1 de-repression in mouse ESCs; 550 tested, under 10 active; mouse ESC E14, Ring1 mRNA RT-qPCR fold change; shares compounds with esBAF inh; fold change at 33 µM;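 active = Ring1 gene expression raised more than 2-fold over untreated cells in both replicates at either tested dose; inconclusive = only one replicate above 2-fold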;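 note: Ring1 transcript normalised to actin housekeeping signal by TaqMan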
Fgf4 repress – represses Fgf4 in mouse ESCs, confirming esBAF inhibition; shares compounds with esBAF inh; mouse ESC E14, Fgf4 mRNA qPCR fold change; hits give low values; Fgf4 expression fold change at 33 µM; 4% of 550 active; AID 743177;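 active = Fgf4 expression under 0.8 fold of control in both repeat measurements at one or both tested doses; inconclusive = under 0.8 fold in just a single repeat measurement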;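 note: Fgf4 transcript normalised to actin in duplex TaqMan qPCR; cells exposed to compound for 24 h before lysis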
Bmi1 derepress – de-represses Bmi1 in mouse ESCs, confirming esBAF inhibition; shares compounds with esBAF inh; mouse ESE14 ES cells, Bmi1 mRNA qPCR fold; hits give high values; fold change at 33 µM; 550 tested, under 10 active; AID 743180;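 active = Bmi1 expression fold change above 6 at either tested concentration, seen in replicate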;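 note: higher fold means more Bmi1 de-repression and stronger esBAF inhibition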
A549 tox SP – cytotoxicity in A549 cells | shares compounds with esBAF inh | plate reader | cell viability change % (negative = cytotoxic), % at 25 µM, hits read low | 550 tested, under 10 active | AID 743188; call rule not given here
HepG2 tox SP – kills or reduces viability of HepG2 cells; activity change, negative = inhibition, % at 25 µM; HepG2 cytotoxicity, plate reader; hits give low values; 4% of 550 active; AID 743189; shares compounds with esBAF inh; in the data active = activity change below about -50%
HEK293 cytotox SP – HEK293 cell cytotoxicity at single point. shares compounds with esBAF inh. plate reader. activity change, negative = inhibition, % at 25 µM, hits read low. 3% of 550 active. AID 743190; in the data active = activity change below about -38%, passing the limit was not always enough
An asterisk follows results filed as active; ? = inconclusive; . = no result shown. In the library only some 3% were active in any assay of this set; here they are far more common.

SMILES	XiGFP reactiv	esBAF inh	MITF TRPM1 HTS	Wnt act	NSD2 inh	Casp6 inh	Ring1 derepress	Fgf4 repress	Bmi1 derepress	A549 tox SP	HepG2 tox SP	HEK293 cytotox SP
COc1ccc(N2CCN(C(=O)c3ccc(Cn4c(=S)[nH]c5ccc(N6CCOCC6)cc5c4=O)cc3)CC2)cc1	0.1	68.3*	61.9	20.2	.	-1.4	0.968	0.854	1.81	-10.4	-36.2	-9.5
Cc1nc(-c2ccc(Cl)cc2)sc1C1(C)CC(c2cccnc2)=NO1 (configuration not stated)	0.0	77.4*	63.7	21.9	.	4.5	1.26	0.916	1.35	1.0	-46.0	-11.6
Cc1cc(-c2nnco2)c(C)n1-c1ccccc1	.	54.0*	10.7	0.7	9.0	.	1.14	1.03	1.52	-17.3	-22.4	-18.9
C[C@@H]1CN([C@@H](C)CO)C(=O)c2cc(NC(=O)CCCN(C)C)ccc2O[C@@H](C)CCCCO[C@H]1CN(C)Cc1ccc(C(F)(F)F)cc1	-0.1	-0.3	.	.	.	-3.5	.	.	.	.	.	.
COc1ccc2c3c(n(C)c2c1)[C@H](CO)NCC31CN(C(=O)Nc2ccc(F)cc2F)C1	0.2	.	.	.	.	.	.	.	.	.	.	.
CCCNC(=O)[C@@H]1[C@@H](CO)[C@@H]2Cn3c(ccc(-c4ccncc4)c3=O)[C@H]1N2Cc1ccccc1F	0.0	-0.6	.	.	.	-0.7	.	.	.	.	.	.
CNC[C@@H]1Oc2ncc(C#CC3(O)CCCC3)cc2C(=O)N([C@@H](C)CO)C[C@H]1C	-0.1	3.9	.	.	.	-0.4	.	.	.	.	.	.
c1ccc(-c2ccc3[nH]ccc3c2)cc1	0.0	58.7*	92.5*	16.9	.	-7.2	1.03	0.988	2.1	1.5	-17.1	7.8
CNc1cnc(-c2ccc(F)c(F)c2F)cn1	0.1	73.3*	.	-1.0	.	-0.4	1.08	0.963	1.49	-8.5	-17.4	-21.9
O=C1NCCC/C1=N/Nc1cc(F)ccc1F	0.0	60.1*	57.1	-2.4	-3.0	-0.4	0.824	0.882	1.35	-11.8	-54.9*	-21.1
CC(C)C(=O)N1CCN(c2nc3ccc(Cl)cc3s2)CC1	0.0	80.4*	62.8	16.2	-3.5	-0.7	1.17	0.957	1.71	-0.9	18.8	-19.0
Cc1nn(Cc2c(F)c(F)c(F)c(F)c2F)c(C)c1NC(=O)c1ccc(COc2cc(Cl)ccc2Cl)cc1	.	47.0*	26.3	14.9	.	.	1.12	1.06	1.39	-12.6	-5.5	-13.7
CC(=O)C(C)Oc1ccc2c3c(c(=O)oc2c1)CCCC3 (configuration not stated)	.	31.2	.	.	0.9	.	.	.	.	.	.	.
CN(C)Cc1cn(CC[C@H]2CC[C@@H](NS(=O)(=O)c3ccc(-c4ccccc4)cc3)[C@@H](CO)O2)nn1	0.0	3.1	.	.	.	3.1	.	.	.	.	.	.
CCCC(=O)Nc1ccc2c(c1)OC[C@@H](C)N(CCc1ccccc1)C[C@H](C)[C@H](OC)CN(C)C2=O	-0.3	1.4	.	.	.	.	.	.	.	.	.	.
Cc1ccc(S(=O)(=O)NCc2ccccc2)cc1C(=O)NC1CCC(C)CC1 (configuration not stated)	0.0	74.1*	79.5	20.6	24.7	2.7	1.11	0.905	1.5	-11.7	-1.4	-9.5
COc1ccc2c3c([nH]c2c1)[C@H](CO)N(C(C)=O)CC31CN(Cc2cc(-c3ccccc3)on2)C1	0.1	.	.	.	.	3.0	.	.	.	.	.	.
O=c1oc(-c2ccc(O)c(O)c2)cc2cc(O)cc(O)c12	.	38.0	59.6	6.8	.	20.2	.	.	.	.	.	.
O=[N+]([O-])c1ccccc1N=Nc1ccc(O)cc1O	0.1	35.4	.	2.6	18.0	7.3	.	.	.	.	.	.
Oc1ccc(Cl)cc1C=NN1CCCCCC1	0.0	65.5*	46.5	49.0*	-0.1	-1.5	1.08	1.02	1.83	-3.7	16.5	-28.8
CC(c1ccccc1)c1nnc(NC(=O)Nc2ccccc2F)s1 (configuration not stated)	0.7	80.3*	?	0.3	-1.4	.	1.32	0.876	1.16	-8.2	-37.5	-2.3
O=C(N/N=C/c1cccs1)c1cccc2cc[nH]c12	.	56.9*	27.6	7.2	10.0	4.6	1.36	1.07	1.25	-16.2	19.7	1.4
COc1ccc(-c2cc(C(=O)N3CCN(c4ccccc4O)CC3)c3ccccc3n2)cc1	0.0	63.7*	.	7.2	-0.5	5.6	0.959	0.925	1.31	-10.6	-44.2	-27.2
O=C(c1ccccn1)N1CC(=O)N2[C@@H](CO)[C@H](c3ccc(C#Cc4ccccc4)cc3)[C@@H]2C1	0.0	.	.	.	.	-0.2	.	.	.	.	.	.
CC/C(=N\NC(=O)c1cc(C2CC2)[nH]n1)c1ccccc1	0.0	56.2*	67.6	8.6	-2.5	1.1	1.51	0.804	1.6	1.0	-6.7	-3.8
SMILES	XiGFP reactiv	esBAF inh	MITF TRPM1 HTS	Wnt act	NSD2 inh	Casp6 inh	Ring1 derepress	Fgf4 repress	Bmi1 derepress	A549 tox SP	HepG2 tox SP	HEK293 cytotox SP
CCCNC(=O)[C@@H]1[C@@H](CO)[C@@H]2Cn3c(ccc(C4=CCCCC4)c3=O)[C@H]1N2Cc1cocn1	0.1	2.9	.	.	.	0.0	.	.	.	.	.	.
C[C@H](NC(=O)C[C@@H]1C[C@@H]2c3cc(NC(=O)NC4CCCCC4)ccc3O[C@@H]2[C@H](CO)O1)c1ccccc1	0.1	1.9	.	.	.	-1.3	.	.	.	.	.	.
O=C(CN1CCN(CC(=O)Nc2ccccc2Cl)CC1)Nc1ccc2c(c1)OCCO2	.	0.3	5.2	.	1.2	.	.	.	.	.	.	.
COCCNC(=O)[C@H]1[C@H](CO)[C@H]2Cn3c(ccc(-c4ccc(OC)cc4)c3=O)[C@@H]1N2C(=O)NC(C)C	0.5	2.0	.	.	.	-1.3	.	.	.	.	.	.
COc1ccc(NC(=O)c2cc(F)cc(F)c2)cc1Cl	.	57.5*	.	56.3*	16.6	0.5	1.38	1.13	1.5	-6.9	-10.8	-0.3
O=C(Nc1cccc(-c2cn3cccnc3n2)c1)c1ccc2c(c1)OCO2	.	26.9	36.5	.	-3.2	1.9	.	.	.	.	.	.
COc1ccc(C#Cc2ccc3c(c2)[C@H]2[C@H](CCN2Cc2ccncc2)[C@@H](CO)N3)cc1	0.0	.	.	.	.	-0.3	.	.	.	.	.	.
N/C(=N\OC(=O)CC1CCCCC1)c1ccccn1	.	82.2*	87.5*	.	-1.7	-3.2	1.38	?	1.58	-1.2	-23.9	8.2
